AI-2 QS modul: Vibrio harveyi AI-2 quorum sensing modulation; Vibrio harveyi JMH597 AI-2 luminescence/OD600 ratio, 9 h; stronger effect = lower value; strain lacks LuxN and CqsS sensors; 0 = neutral-control median; activity change, % at 7.5 µM; hit rate 0.4% among 300,000; in the data active means activity change below about -75%, passing the limit was not always enough;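 further: luminescence divided by OD600 gain over 9 h not by final OD600 alone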
hERG rescue: shields human hERG channel from block by proarrhythmic agents; activation (rescue from dofetilide block), less the hit threshold, % at 10 µM; hit rate 0.51% among 310,000; Q12809; CHO-hERG, FluxOR thallium flux, dofetilide IC70 present; AID 1511;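 active means activation above the mean of controls blocked by dofetilide plus 5 SD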;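 further: thallium influx through hERG after potassium depolarization seen as dye fluorescence rise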
KCNQ1 inh: human KCNQ1 channel inhibition. hit rate 1.3% among 310,000. B-score at 10 µM. P51787. AID 2642. CHO-K1 KCNQ1, FluxOR thallium flux fluorescence; stronger effect = higher value;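 active means compounds whose thallium flux B-score, printed positive for inhibition, exceeds three library SD while starting fluorescence stays within three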;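 further: channel opened by potassium depolarization with thallium stimulus after 20 min compound exposure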
Target sequence (P51787 whole entry, looked up): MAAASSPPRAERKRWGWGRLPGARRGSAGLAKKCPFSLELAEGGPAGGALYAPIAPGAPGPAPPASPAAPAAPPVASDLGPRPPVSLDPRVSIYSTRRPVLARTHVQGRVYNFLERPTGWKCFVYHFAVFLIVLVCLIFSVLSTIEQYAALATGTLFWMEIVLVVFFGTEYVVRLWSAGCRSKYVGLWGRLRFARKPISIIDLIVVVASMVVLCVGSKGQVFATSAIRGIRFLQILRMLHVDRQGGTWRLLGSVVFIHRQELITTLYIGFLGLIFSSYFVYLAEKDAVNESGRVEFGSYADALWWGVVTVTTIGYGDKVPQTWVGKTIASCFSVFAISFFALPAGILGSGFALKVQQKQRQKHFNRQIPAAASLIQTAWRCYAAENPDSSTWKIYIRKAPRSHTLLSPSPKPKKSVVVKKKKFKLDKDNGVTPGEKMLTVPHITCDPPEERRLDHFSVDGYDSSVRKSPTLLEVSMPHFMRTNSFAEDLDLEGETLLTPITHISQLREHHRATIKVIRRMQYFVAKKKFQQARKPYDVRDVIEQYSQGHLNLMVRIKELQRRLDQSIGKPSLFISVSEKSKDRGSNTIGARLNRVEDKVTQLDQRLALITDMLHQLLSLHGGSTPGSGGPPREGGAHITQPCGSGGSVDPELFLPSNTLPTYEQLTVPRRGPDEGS
KCC2 mod: modulators of human KCC2 chloride dependent transport; Q9H2X9; KCC2 cells, thallium flux FluoZin-2 fluorescence; B-score of Tl+ flux slope (higher = more flux/activation; lower = inhibition) at 10 µM; hit rate 2.2% among 190,000; AID 1456;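 active means thallium flux slope and its plate-corrected score both differing from the plate sample mean at a set confidence after two filtering rounds, in either direction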;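 further: slope of fluorescence scaled to starting intensity during 10 to 20 s after thallium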
SUMO Mot1 rescue: blocks SUMOylation pathway, rescuing yeast Mot1-301 growth; AID 2716; S. cerevisiae Mot1-301 growth rescue, ATP luminescence, 38.5C; percent above DMSO median, 100 means doubled; hit rate 1% among 320,000; growth rescue, % at 18.8 µM;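 active means every valid replicate shows activation above 250% relative to neutral control wells; inactive means the rest, any valid replicate at or below 250%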;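 further: OY570 slx delta 5 strain wells were the positive control but not used for scaling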
KCNQ1 act: potentiators or activators of human KCNQ1 potassium channel; P51787; CHO-K1 KCNQ1, thallium flux FluxOR fluorescence; stronger effect = higher value; B-score at 10 µM; hit rate 0.35% among 310,000;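 active means fluorescence ratio B-score, a plate-corrected score, at least three library SD, with initial intensity B-score within 5 SD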
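assay system = CHO-K1 cells stably expressing KCNQ1 | medium = assay buffer, equal DMSO in all wells | timing = 37 °C overnight plating, 90-min dark dye load, 20-min compound pretreatment | measured by = kinetic FluxOR thallium fluorescence, 10-s 1-Hz baseline, 110-s post-stimulus read | measure = fluorescence change relative to baseline, converted to B score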
Mot1 SUMO dose: yeast SUMO pathway inhibition in dose response | shares compounds with SUMO Mot1 rescue | 2,300 tested, under 10 active | AID 493004 | S. cerevisiae Mot1-301 galactose growth, ATP luminescence, 24 h; -100 = growth of slx-deleted rescue strain | growth activity, percent, % at 42 µM;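 active means Signal drops as the depositor expects, and the fitted half-maximal dose is no more than ten times the top valid tested dose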;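 further: more negative values mean stronger growth rescue toward the control strain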
* hit, by the source's call; i = inactive; x = no result given; + = active, no number; [ ] = remark or other dose. In the library only some 4.2% were active in any assay of this set; here they are far more common.

SMILES	AI-2 QS modul	hERG rescue	KCNQ1 inh	KCC2 mod	SUMO Mot1 rescue	KCNQ1 act	Mot1 SUMO dose
Cc1ccc(-c2ccc(C(=O)O)[nH]2)cc1	38.3	-12.0	i	x	-1.0	i	x
O=C1NC2(CCCCO2)CO1 (stereo not given)	14.4	-5.4	i	x	661.3*	i	0.4
COc1ccc(C(=O)CSc2nnc3ccc(-c4ccccn4)nn23)cc1	17.3	-5.5	i	0.595	745.1*	i	1.0
O=C(Nc1nc2c(s1)CCCC2)c1ccc(N2C(=O)CCC2=O)cc1	3.6	-3.6	i	x	1.1	i	x
N#CC(C(N)=O)=C1CCCCC1	-8.4	-5.5	i	0.749	-3.1	i	x
CCCOc1ccccc1C1NC(=O)NC(C)=C1C(=O)OCCOCC (stereo not given)	25.8	-9.8	i	0.888	564.9*	i	0.8
COc1ccc(CC(=O)NCCN2CCOCC2)cc1	14.7	-1.5	i	x	395.3*	i	-0.1
Cc1cc([N+](=O)[O-])nn1CC(=O)NNC(=S)Nc1ccc([N+](=O)[O-])cc1	0.8	-8.4	i	x	671.8*	i	0.3
C=CCOC(=O)C(C#N)c1nc2ccccc2nc1N1CCN(Cc2ccccc2)CC1 (stereo not given)	12.2	-9.2	i	0.879	501.2*	i	-0.3
CCN(CC)S(=O)(=O)c1ccc(C(=O)Nc2nnc(-c3ccco3)o2)cc1	37.8	-9.0	i	0.0116	-3.8	i	x
C=CCN(Cc1cccc(OC)c1OC)C(=O)Oc1ccccc1	x	x	x	x	-22.3	x	x
O=C(Nc1ccccc1N1CCOCC1)c1cc(Br)c(Br)s1	22.5	-4.7	i	1.54	759.6*	i	-1.0
CCC(C)[C@H](NC(=O)[C@@H]1Cc2ccccc2CN1)C(=O)Nc1ccc2c(c1)OCO2 (stereo not given in full)	29.6	-9.4	i	x	15.7	i	x
O=C(CCN1C(=O)S/C(=C/c2ccccc2)C1=O)Nc1ccc(O)c(C(=O)O)c1	28.0	-1.6	i	x	435.0*	i	0.4
Cc1ccc(-c2ccc(SCC(=O)N3CCCc4ccccc43)nn2)cc1	17.1	-10.1	i	-2.26	23.5	i	x
O=C(NCc1cn(-c2ccccc2)nc1-c1ccc(F)cc1)c1cccc([N+](=O)[O-])c1	4.4	-9.0	i	-0.125	-0.5	i	x
CN(C)/C=C(/C#N)C(=O)c1cccc(Oc2ccc(C(C)(C)C)cc2)c1	0.9	-11.3	i	-1.08	20.7	i	x
CCOc1ccccc1NC(=O)CSc1nc(N)c(C#N)cc1C#N	15.6	-5.9	i	0.632	+	i	0.7
Cc1ccc(C(=O)N/C(=C/c2ccccc2)C(=O)NCC2CCCO2)cc1 (stereo not given)	4.4	2.1	i	1.41	399.3*	i	-0.2
Cn1cnnc1SCC(=O)c1cc2ccccc2o1	12.9	-9.1	i	0.804	-20.3	i	x
CCOC(=O)c1ccc(CNC(=O)C2CCCCC2C(=O)OCC(F)(F)F)o1 (stereo not given)	33.9	-1.1	i	x	+	i	0.4
O=C(NCCC1CCCCN1S(=O)(=O)c1ccc(F)cc1)C(=O)Nc1ccccc1 (stereo not given)	39.1	-19.3	i	x	-9.4	i	x
COc1cc([N+](=O)[O-])cc(/C=N/NC(=O)CSc2ccccn2)c1O	20.9	-6.2	i	-0.881	5.2	i	x
Cc1n[nH]c(C)c1S(=O)(=O)N(CC(=O)NC1CCCC1)c1ccc(C(C)C)cc1	10.8	-2.6	i	-0.117	633.9*	i	-0.5[21 µM]
C/C(=N\NC(=O)c1ccc2c(c1)OCO2)c1ccco1	8.9	-1.6	i	2.61	0.6	i	x
SMILES	AI-2 QS modul	hERG rescue	KCNQ1 inh	KCC2 mod	SUMO Mot1 rescue	KCNQ1 act	Mot1 SUMO dose
CC(=O)c1cccc(NC(=O)CNC(=O)c2sc3ccccc3c2Cl)c1	12.8	-15.8	i	x	664.4*	i	1.1
CCOc1ccc(S(=O)(=O)N2CCC(C(=O)N3CCN(c4ccccc4)CC3)CC2)cc1	30.1	-3.9	i	x	487.3*	i	-0.3
COc1ccc(CCNC(=O)C/C(C)=N/NC(=O)COc2ccc(C)cc2Br)cc1OC	-3.1	-13.6	i	x	904.0*	i	0.3
COc1ccc(NC(=S)Nc2ccccc2OC)c(OC)c1	20.6	-13.3	i	0.273	475.7*	i	-0.5
Cc1ccc(NC2CC(=O)N(c3ccc(N4CCCCC4)cc3)C2=O)cc1 (stereo not given)	11.9	-1.1	i	0.953	679.5*	i	0.1[21 µM]
CCC(C)[C@H](N)c1nnc(SCC(=O)Nc2cccc(Cl)c2)o1 (stereo not given in full)	-2.1	-17.4	i	-0.122	557.6*	i	-0.5
COc1ccc(-c2csc(NC(=O)CS(=O)(=O)c3ccc(F)cc3)n2)cc1OC	6.8	-10.9	i	x	555.2*	i	-0.3
CCOc1ccccc1NC(=O)CSc1nnc(CNC(=O)c2c(F)cccc2Cl)o1	42.9	-8.2	i	x	4.3	i	x
CCC1Sc2ccc(S(=O)(=O)CCC(=O)NCc3ccco3)cc2NC1=O (stereo not given)	35.7	-5.3	i	x	-4.0	i	x
CCOC(=O)/C(N=Nc1ccc2c(c1)OCO2)=C(\C)O	9.8	-16.5	i	-0.00022	-4.8	i	x
O=c1[nH]cnc2ccc([N+](=O)[O-])cc12	11.2	-7.4	i	1.26	397.1*	i	-0.2
CC1(C(=O)Nc2cccc(-n3cnnn3)c2)Cc2ccccc2C(=O)O1 (stereo not given)	x	x	x	x	408.0*	x	-0.3
C=CCNC(=S)NNC(=O)c1ccc(C)c(Cl)c1	10.4	-11.4	i	-0.446	103.6	i	x
O=C(CN1C(=O)NC2(CCc3ccccc32)C1=O)NCC(=O)Nc1ccc(F)cc1 (stereo not given)	x	x	x	x	-14.0	x	x
Cn1c(=O)c2c(SCc3ccccn3)nc(-c3ccccc3)nc2n(C)c1=O	x	x	x	-0.0351	x	x	x
O=C(O)C1C2CCC(O2)C1C(=O)NCCC1=CCCCC1 (stereo not given)	12.8	-2.7	i	0.104	364.1*	i	0.1
CCSc1n[nH]c2nc3c(c(=O)n12)C1(CCCCC1)Cc1ccccc1-3	13.4	-10.6	i	-1.29	-15.4	i	x
CCN(CC)CCCNC(=O)c1ccc(S(=O)(=O)Nc2ccc(C)c(C)c2)cc1	x	x	x	x	-10.5	x	x
CCn1c(=O)c2ccccc2n(Cc2cccc([N+](=O)[O-])c2)c1=O	10.1	1.7	i	x	-6.8	i	x
O=C(NNC(=S)Nc1ccc(F)cc1)c1ccccc1OC(F)F	-5.1	-16.3	i	0.327	-25.0	i	x
